≈ marks a conversion by molar mass, not a printed value.
Key:
[1] = test system: Mycobacterium tuberculosis; assay: Antibacterial activity against Mycobacterium tuberculosis H37RvMA grown in 7H9/ADC medium measured 7 to 14 days post inoculation by broth microdilution method; format: functional
[2] = test system: Mycobacterium tuberculosis; assay: Antibacterial activity against Mycobacterium tuberculosis H37RvMA grown in GAST/Fe medium measured 7 to 14 days post inoculation by broth microdilution method; format: functional
Method in brief: (§1)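 H37RvMa grown to OD600 0.6–0.7, diluted 1:100 in GAST/Fe. Compounds two-fold serially diluted from a top concentration of 640 μM, in duplicate. Incubated at 37 °C with humidification.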

Vero = assay: Cytotoxicity against African green monkey Vero cells assessed as reduction in cell viability by MTT assay; format: cell-based; settings: Chlorocebus sabaeus
Method in brief: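 MTT assay in Vero cells, samples in triplicate on one occasion. Stocks at 20 mg/mL in DMSO, diluted in complete medium as 10-fold serial dilutions over 6 concentrations. Emetine used as reference. IC50 derived by non-linear dose-response curve fitting.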

[3] = Kinetic solubility of the compound in fasted-state simulated intestinal fluid at 10 to 220 uM at pH 6.5 after 2 hrs by shake flask method; format: physicochemical; settings: read-out: Kinetic_solubility
Method in brief: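 Miniaturised shake flask. 10 mM DMSO stocks spiked 1:50 into duplicate FaSSIF (pH 6.5), 2% final DMSO. Shaken 2 h at 25 °C, filtered, analysed by HPLC-DAD against calibration standards (10–220 μM).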

[4] = Lipophilicity, log P of the compound at 100 uM at pH 7.4 after 3 hrs by shake-flask method; format: physicochemical; settings: buffer
Method in brief: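 Shake-flask method run in triplicate. A 10 mM stock was spiked into a 1:1 mixture of phosphate buffer (pH 7.4) and n-octanol, then shaken at 1500 rpm on an orbital shaker for 3 h at room temperature.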

Liver [5] = assay: Metabolic stability in rat liver microsomes assessed as compound remaining at 0.1 uM after 30 mins by LC-MS/MS analysis; format: ADME, microsome; settings: 0.5 h
Method in brief: (§2)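 Compound at 0.1 μM incubated in duplicate with mouse, rat or pooled human liver microsomes (0.4 mg/mL) at 37 °C. Run with and without 1 mM NADPH, sampled at predetermined time points.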

Plasma = assay: Fraction unbound in human plasma at 5 uM pre-incubated for 1 hr by ultra-centrifugation and LC-MS/MS method; format: ADME, cell-free
Method in brief: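 Pooled human plasma spiked to 5 μM and pre-incubated 1 h at 37 °C. Duplicate aliquots ultracentrifuged 4 h at 37 °C; an unspun aliquot served as the total sample. Analyte measured by LC-MS/MS.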

Liver [6] = assay: Metabolic stability in human liver microsomes assessed as compound remaining at 0.1 uM after 30 mins by LC-MS/MS analysis; format: ADME, microsome; settings: 0.5 h; method in brief: as §2
Liver [7] = assay: Metabolic stability in mouse liver microsomes assessed as compound remaining at 0.1 uM after 30 mins by LC-MS/MS analysis; format: ADME, microsome; settings: 0.5 h; method in brief: as §2
Mus musculus [8] = assay: Apparent elimination half life in C57/BL6 mouse at 20 mg/kg, po measured up to 24 hrs post dose by LC-MS/MS analysis; format: ADME, organism-based; settings: in vivo
Method in brief: (§3)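 Male mice, 3 per route, not fasted, free access to water. Oral dose given as aqueous suspension in 0.5% (w/v) hydroxypropyl methylcellulose with 0.4% (v/v) Tween 80. Blood drawn into heparinised tubes at 0.5, 1, 3, 5, 8, 12 and 24 h, kept below -15 °C, protein-precipitated with ice-cold acetonitrile. Quantified by LC-MS/MS against standards made in drug-free mouse blood.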

Mus musculus [9] = assay: Cmax in C57/BL6 mouse at 20 mg/kg, po measured up to 24 hrs post dose by LC-MS/MS analysis; format: ADME, organism-based; design: dose 20 mg/kg, route oral; settings: in vivo; method in brief: as §3
Mus musculus [10] = assay: Tmax in C57/BL6 mouse at 20 mg/kg, po measured up to 24 hrs post dose by LC-MS/MS analysis; format: ADME, organism-based; settings: in vivo; method in brief: as §3
Mus musculus [11] = assay: AUC (0 to infinity) in C57/BL6 mouse at 20 mg/kg, po measured up to 24 hrs post dose by LC-MS/MS analysis; format: ADME, organism-based; design: dose 20 mg/kg, route oral, time infinity; settings: in vivo; method in brief: as §3
Mus musculus [12] = assay: Oral bioavailability in C57/BL6 mouse at 20 mg/kg measured up to 24 hrs post dose by LC-MS/MS analysis; format: ADME, organism-based; settings: in vivo; method in brief: as §3
Mus musculus [13] = assay: Apparent elimination half life in C57/BL6 mouse at 5 mg/kg, iv measured up to 24 hrs post dose by LC-MS/MS analysis; format: ADME, organism-based; settings: in vivo
Method in brief: (§4)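 Male mice, 3 animals, not fasted, given an IV bolus in 10% DMSO, 50% propylene glycol/ethanol (4:1) and 40% polyethylene glycol or water. Blood sampled into heparinised tubes at 0.17, 0.5, 1, 3, 5, 8, 12 and 24 h, stored frozen, precipitated with ice-cold acetonitrile. Measured by LC-MS/MS with internal standards against blood-matrix calibration standards.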

Mus musculus [14] = assay: Volume of distribution in C57/BL6 mouse at 5 mg/kg, iv measured up to 24 hrs post dose by LC-MS/MS analysis; format: ADME, organism-based; settings: in vivo; method in brief: as §4
Mus musculus [15] = assay: AUC (0 to infinity) in C57/BL6 mouse at 5 mg/kg, iv measured up to 24 hrs post dose by LC-MS/MS analysis; format: ADME, organism-based; design: dose 5 mg/kg, route intravenous, time infinity; settings: in vivo; method in brief: as §4
[16] = test system: Mycobacterium tuberculosis; assay: Antibacterial activity against cytochrome bd oxidase knockout GFP-fused Mycobacterium tuberculosis H37RvMA grown in GAST/Fe medium measured on day 7 and day 14 post inoculation by fluorescence plate reader assay; format: functional
[17] = test system: Mycobacterium tuberculosis; assay: Antibacterial activity against cytochrome bd oxidase knockout GFP-fused Mycobacterium tuberculosis H37RvMA grown in 7H9/GLU/ADC medium measured on day 7 and day 14 post inoculation by fluorescence plate reader assay; format: functional; settings: Mycobacterium tuberculosis, H37RvMA; read-out: MIC99
[18] = Kinetic solubility of the compound in pH 7.4 solution at 10 to 220 uM after 2 hrs by shake flask method; format: physicochemical; settings: buffer, pH 7.4, 2 h, 220 µM
[19] = test system: Mycobacterium tuberculosis; assay: Antibacterial activity against wild type Mycobacterium tuberculosis H37Rv grown in GAST/Fe medium measured on day 14 post inoculation by broth microdilution method; format: functional; settings: 336 h; method in brief: as §1
[20] = test system: Mycobacterium tuberculosis; assay: Antibacterial activity against Mycobacterium tuberculosis H37Rv grown in middlebrook 7H9 medium measured on day 7 and 14 by MABA assay; format: functional; settings: 168 h
[21] = test system: Mycobacterium tuberculosis; assay: Antibacterial activity against Mycobacterium tuberculosis […] SAWC1125 grown in middlebrook 7H9 medium measured on day 7 and 14 by MABA assay; format: functional; settings: 168 h
Method in brief: (§5)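 Clinical M. tuberculosis strains tested by broth microdilution in 7H9 medium. On days 7 and 14, Alamar Blue added and plates reincubated 24 h at 37 °C. Colour read by eye (blue means no growth, pink means growth). MIC90 is the lowest concentration with no colour change.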

[22] = test system: Mycobacterium tuberculosis; assay: Antibacterial activity against Mycobacterium tuberculosis […] SAWC3933 grown in middlebrook 7H9 medium measured on day 7 and 14 by MABA assay; format: functional; settings: 168 h; method in brief: as §5
[23] = test system: Mycobacterium tuberculosis; assay: Antibacterial activity against Mycobacterium tuberculosis […] SAWC3385 grown in middlebrook 7H9 medium measured on day 7 and 14 by MABA assay; format: functional; settings: 168 h; method in brief: as §5
[24] = test system: Mycobacterium tuberculosis; assay: Antibacterial activity against Mycobacterium tuberculosis […] SAWC3200 grown in middlebrook 7H9 medium measured on day 7 and 14 by MABA assay; format: functional; settings: 168 h; method in brief: as §5
[25] = test system: Mycobacterium tuberculosis; assay: Antibacterial activity against Mycobacterium tuberculosis […] SAWC3388 grown in middlebrook 7H9 medium measured on day 7 and 14 by MABA assay; format: functional; settings: 168 h; method in brief: as §5
[26] = test system: Mycobacterium tuberculosis; assay: Antibacterial activity against Mycobacterium tuberculosis […] SAWC3906 grown in middlebrook 7H9 medium measured on day 7 and 14 by MABA assay; format: functional; settings: 168 h; method in brief: as §5
Liver [27] = assay: Drug metabolism in BALB mouse liver microsomes assessed as cleavage of amide bound on RHS at 10 uM after 1 hr by LC-MS/MS analysis; format: ADME, microsome
Method in brief: (§6)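 Incubation at 37 °C for 1 h with shaking in 100 mM phosphate buffer pH 7.4, 1 mg/ml microsomes, 5 mM MgCl2 and 1 mM NADPH. Ice-cold acetonitrile precipitation, filtration, then LC-MS/MS. Controls: unincubated sample, and samples lacking NADPH or lacking microsomes; propranolol 10 μM as positive control. Metabolites found by comparing T60 with T0 and no-NADPH chromatograms, with product ion spectra of [M+H]+ compared against parent and synthetic standards where available.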

Liver [28] = assay: Drug metabolism in BALB mouse liver microsomes assessed as N-demethylation on LHS at 10 uM after 1 hr by LC-MS/MS analysis; format: ADME, microsome; method in brief: as §6

Molecule CN(Cc1ccc(C(F)(F)F)nc1)c1cc(C(=O)Nc2ccccc2)ncn1 has an MIC99 [1] of 37 µM (≈ 14.3 µg/mL), an MIC99 [2] of 10 µM (≈ 3.87 µg/mL) and an IC50 (Vero) of 258 µM. For the same molecule, the solubility kinetic at 2 h [3] was < 5 µM, the logD at 3 h, 100 µM [4] was 3.7 and the Stability (Liver [5]) was 72%. For the same molecule, the Fu (Plasma) was 0.05%, the Stability (Liver [6]) was 85% and the Stability (Liver [7]) was 87%. The “betat1/2(app)” value (Mus musculus [8]) was 7.2 h, the Cmax (Mus musculus [9]) was 3400 nM and the Tmax (Mus musculus [10]) was 4 h. For the same molecule, the AUC (Mus musculus [11]) was 1999 µM·min, the F (Mus musculus [12]) was 42% and the “betat1/2(app)” value (Mus musculus [13]) was 0.7 h. It also gave a Vd (Mus musculus [14]) of 0.7 L/kg and an AUC (Mus musculus [15]) of 1179 µM·min.

With CN(Cc1ccc(S(C)(=O)=O)cc1)c1cc(C(=O)Nc2ccccc2)ncn1 the MIC99 [16] was > 125 µM, the MIC99 [17] was > 125 µM and the Kinetic_solubility [18] was 10 µM.

For CN(Cc1ccc(F)cc1)c1cc(C(=O)Nc2nncs2)ncn1, the MIC99 [1] was 12.5 µM (≈ 4.3 µg/mL), the MIC99 [2] was 4.7 µM (≈ 1.62 µg/mL) and the IC50 (Vero) was 21.9 µM. For the same molecule, the solubility kinetic at 2 h [3] was < 5 µM, the logD at 3 h, 100 µM [4] was 2 and the Kinetic_solubility [18] was 128 µM. The MIC99 [19] was 5 µM (≈ 1.72 µg/mL), the MIC90 [20] was 2.5 µM (≈ 0.861 µg/mL) and the MIC90 [21] was < 0.08 µM. The MIC90 [22] was 0.625 µM (≈ 0.215 µg/mL), the MIC90 [23] was < 0.08 µM and the MIC90 [24] was < 0.08 µM. The MIC90 [25] was 0.15 µM (≈ 0.0517 µg/mL), the MIC90 [26] was < 0.08 µM and the Stability (Liver [5]) was 65%. For the same molecule, the Fu (Plasma) was 0.01%, the Stability (Liver [6]) was 67% and the Stability (Liver [7]) was 74%. For the same molecule, the “betat1/2(app)” value (Mus musculus [8]) was 4.4 h, the Cmax (Mus musculus [9]) was 2580 nM and the Tmax (Mus musculus [10]) was 1 h. The AUC (Mus musculus [11]) was 1022 µM·min, the F (Mus musculus [12]) was 19% and the “betat1/2(app)” value (Mus musculus [13]) was 5.1 h. For the same molecule, the Vd (Mus musculus [14]) was 4.8 L/kg, the AUC (Mus musculus [15]) was 1329 µM·min and the Drug metabolism (Liver [27]) was “Metabolite_Detected”. For the same molecule, the Drug metabolism (Liver [28]) was “Metabolite_Detected”.

With CN(Cc1cccnc1)c1cc(C(=O)Nc2ccccc2)ncn1 the MIC99 [16] was 37 µM (≈ 11.8 µg/mL), the MIC99 [17] was 48 µM (≈ 15.3 µg/mL) and the Kinetic_solubility [18] was 150 µM.
